42 compounds from ChEMBL document CHEMBL1909516, “Synthesis of 9-substituted 2,3,4,9-tetrahydro-1H-carbazole derivatives and evaluation of their anti-prion activity in TSE-infected cells” (Eur J Med Chem, 2011) can be followed below.

The subject of data set [1] is GT1-7. The data set is described as follows: Antiprion activity in human transmissible spongiform encephalopathies agent Fukuoka-1 prion infected mouse GT1-7 cells assessed as inhibition of proteinase K-resistant PrPres accumulation at […] after 3 days by Western blotting analysis. It counts as cell-based. The procedure, abridged: (§1)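 GT1-7 mouse neuronal cells persistently infected with Fukuoka-1 agent, grown in DMEM with 10% FBS and penicillin G at 37 °C, 5% CO2. Seeded 3 × 10⁵ cells/well; 15 h later given compound diluted from 10 mM DMSO stock (control 0.1% DMSO). Lysate adjusted to 1 mg/mL protein, proteinase K 30 min 37 °C, pelleted, SDS-PAGE, anti-PrP M-20 Western blot. IC50 = 50% PrPres inhibition.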

A short description of data set [2]: Cytotoxicity against human transmissible spongiform encephalopathies agent Fukuoka-1 prion infected mouse GT1-7 cells at 10 uM after 3 days. It counts as cell-based. The note with it: gt1-7, 72 h.
Data set [3] concerns GT1-7. The data set is described as follows: Antiprion activity in human transmissible spongiform encephalopathies agent Fukuoka-1 prion infected in mouse GT1-7 cells assessed as inhibition of proteinase K-resistant PrPres accumulation at 5 uM after 3 days by Western blot analysis relative to control. It counts as cell-based. The procedure, abridged:
as §1
(In western blotting, separated proteins are transferred to a membrane and probed.)

Data set [4] can be described thus: Antiprion activity in human transmissible spongiform encephalopathies agent Fukuoka-1 prion infected mouse GT1-7 cells assessed as inhibition of proteinase K-resistant PrPres accumulation after 3 days by Western blot analysis. It counts as cell-based. The note with it: GT1-7, 72 h. The procedure, abridged:
as §1

Data set [5] has as its system GT1-7. The experiment in a line: Antiprion activity in human transmissible spongiform encephalopathies agent Fukuoka-1 prion infected mouse GT1-7 cells assessed as inhibition of PrPC expression at 5 uM after 3 days absence of proteinase K digestion. It counts as cell-based. The procedure, abridged: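 GT1-7 cells persistently infected with Fukuoka-1 agent, seeded 3 × 10⁵ cells/well. Compound from 10 mM DMSO stock added 15 h after seeding (vehicle 0.1% DMSO). Lysates adjusted to 1 mg/mL total protein (BCA). Run without proteinase K digestion, so PrPC is read by Western blot with M-20 anti-PrP antibody.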

The subject of data set [6] is GT1-7. The data set is described as follows: Ratio of compound IC50 over GJP14 IC50 for human transmissible spongiform encephalopathies agent Fukuoka-1 prion infected in mouse GT1-7 cells. It counts as cell-based.
Another data set is filed under the species Mus musculus. The experiment in a line: Antiprion activity in scrapie infected mouse ScN2a-3-Ch cells assessed as inhibition of proteinase K-resistant PrPres accumulation at 5 uM after 3 days by Western blot analysis relative to control. The procedure, abridged: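 Scrapie-infected ScN2a-3-Ch cells seeded at about 1 × 10⁵ cells/well and handled as in the GT1-7 assay. Compound diluted from 10 mM DMSO stock, with 0.1% DMSO control. Lysate protein adjusted to 1 mg/mL, then proteinase K digestion 30 min at 37 °C. Pellet analysed by Western blot for PrPres, expressed relative to control.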

Structures are written as SMILES. pIC50: −log10 of the molar value. The source made the active and inactive calls. No cut-off for these calls is given here.

Consider `OC(CNCc1cccc(F)c1)Cn1c2c(c3ccccc31)CCCC2` (centres undefined), for which the inhibition (as a rule, the percentage by which the read-out fell short of the control) in the data set on GT1-7 [1] was “Active”.

Turning to `OC(CN1CCCCC1)Cn1cccc1` (centres undefined), the inhibition entry in the data set on GT1-7 [1] is “inactive”.

On to `OC(CNc1ccccc1)Cn1c2c(c3ccccc31)CCCC2` (centres undefined), for which the inhibition result in the data set with GT1-7 [1] is “inactive”.

For the compound `OC(CNCc1ccc(Br)cc1)Cn1c2c(c3ccccc31)CCCC2` (centres undefined), the Activity entry in data set [2] is reported as “Toxic”. Also, in the data set on GT1-7 [3], the inhibition was determined as 25%.

As to `Cc1ccccc1CNCC(O)Cn1c2c(c3ccccc31)CCCC2` (centres undefined), the inhibition result in the data set on GT1-7 [1] was “Active”.

In the case of `OC(CNCc1cccc(Br)c1)Cn1c2c(c3ccccc31)CCCC2` (centres undefined), the inhibition result in the data set on GT1-7 [1] is “Active”.

Turning to `OC(CNCc1ccc(F)cc1)Cn1c2c(c3ccccc31)CCCC2` (centres undefined), in the data set on GT1-7 [1], the inhibition entry was “Active”.

For the compound `Cc1ccc(CNCC(O)Cn2c3c(c4ccccc42)CCCC3)cc1` (centres undefined), the Activity entry in data set [2] is “Toxic”. Moreover, the inhibition in the data set with GT1-7 [3] stood at 32%.

`OC(CNCc1ccccc1Br)Cn1c2c(c3ccccc31)CCCC2` (centres undefined): the inhibition entry in the data set with GT1-7 [1] is “Active”.

Turning to `OC(CNCc1cccc(Cl)c1)Cn1c2c(c3ccccc31)CCCC2` (centres undefined), in the data set with GT1-7 [1], the inhibition entry is “Active”.

As to `OC(CN1CCOCC1)Cn1c2c(c3ccccc31)CCCC2` (centres undefined), the inhibition result with GT1-7 [1] was “Active”.

Turning to `Cc1ccc2c(c1)c1c(n2CC(O)CN2CCCCC2)C(=O)CCC1` (centres undefined), in data set [4], the pIC50 (usually −log10 of the IC50, conventionally taken in molar units) was 5.07.

Regarding `OC(CN1CCCCC1)Cn1c2ccccc2c2ccccc21` (centres undefined), in the data set with GT1-7 [1], the inhibition result was “Active”.

Take `COc1ccc(CNCC(O)Cn2c3c(c4ccccc42)CCCC3)cc1` (centres undefined): the Activity entry in data set [2] is reported as “Toxic”. The inhibition in the data set on GT1-7 [3] turned out to be 23%.

In the case of `OC(CNCc1ccncc1)Cn1c2c(c3ccccc31)CCCC2` (centres undefined), the inhibition entry with GT1-7 [1] was “Active”.

On to `OC(CNCc1ccccc1)Cn1c2c(c3ccccc31)CCCC2` (centres undefined), for which, in the data set on GT1-7 [1], the inhibition result is “Active”. In addition, in the data set on GT1-7 [3], the inhibition stood at 28%.

On to `OC(CNCc1ccccc1C(F)(F)F)Cn1c2c(c3ccccc31)CCCC2` (centres undefined), for which the inhibition result in the data set on GT1-7 [1] is “Active”.

Regarding `OC(CN1CCCCC1)Cn1ccc2ccccc21` (centres undefined), the inhibition entry in the data set with GT1-7 [1] is “inactive”.

Consider `OC(CNCc1ccccn1)Cn1c2c(c3ccccc31)CCCC2` (centres undefined), for which, in the data set on GT1-7 [1], the inhibition result is “Active”.

In the case of `OC(CNCc1ccccc1F)Cn1c2c(c3ccccc31)CCCC2` (centres undefined), the inhibition entry with GT1-7 [1] is “Active”.

As for `OC(CNCc1ccccc1Cl)Cn1c2c(c3ccccc31)CCCC2` (centres undefined), the inhibition result in the data set on GT1-7 [1] is “Active”.

For the compound `OC(CNCc1cccc(C(F)(F)F)c1)Cn1c2c(c3ccccc31)CCCC2` (centres undefined), in data set [2], the Activity entry was “Toxic”. The inhibition in the data set with GT1-7 [3] was found to be 40%.

Regarding `OC(CNCc1ccc(Cl)cc1)Cn1c2c(c3ccccc31)CCCC2` (centres undefined), in data set [2], the Activity entry was “Toxic”. Also, in the data set on GT1-7 [3], the inhibition was determined as 18%.

For the compound `O=C(CN1CCCC1)Nc1ccc(Cc2ccc(NC(=O)CN3CCCC3)cc2)cc1`, the negative logarithm of the IC50 (pIC50) in data set [4] was 5.85. Also, the inhibition with GT1-7 [3] was 34%.

Turning to `OC(CNCc1cccnc1)Cn1c2c(c3ccccc31)CCCC2` (centres undefined), in the data set on GT1-7 [1], the inhibition entry was “Active”.

`OC(CN1CCCCC1)Cn1ccc2c1CCCC2` (centres undefined): in the data set with GT1-7 [1], the inhibition result is “inactive”.

Regarding `CCCCNCC(O)Cn1c2c(c3ccccc31)CCCC2` (centres undefined), the inhibition result in the data set with GT1-7 [1] is “Active”.

Take `COc1cccc(CNCC(O)Cn2c3c(c4ccccc42)CCCC3)c1` (centres undefined): in data set [2], the Activity result is listed as “Toxic”. Moreover, the inhibition with GT1-7 [3] was found to be 21%.

On to `Cc1cccc(CNCC(O)Cn2c3c(c4ccccc42)CCCC3)c1` (centres undefined), for which, in the data set with GT1-7 [1], the inhibition result was “Active”.

`OC(CNCc1c(F)cccc1F)Cn1c2c(c3ccccc31)CCCC2` (centres undefined): the inhibition result with GT1-7 [1] is “Active”.

`OC(CNCc1ccc(F)cc1F)Cn1c2c(c3ccccc31)CCCC2` (centres undefined): in the data set with GT1-7 [1], the inhibition result was “Active”.

With `OC(CN1CCCCC1)Cn1c2c(c3ccccc31)CCCC2` (centres undefined), in the data set on GT1-7 [1], the inhibition entry was “Active”.

With `O[C@@H](CNCc1ccccc1F)Cn1c2c(c3ccccc31)CCCC2`, the inhibition entry with GT1-7 [5] is “inactive”. The pIC50 in data set [4] was 5.95. For the same compound, the Ratio IC50 in the data set on GT1-7 [6] is 8. Moreover, the inhibition entry in the data set listed under Mus musculus is “Active”.

For the compound `COc1ccccc1CNCC(O)Cn1c2c(c3ccccc31)CCCC2` (centres undefined), the inhibition entry in the data set on GT1-7 [1] was “Active”.

For the compound `OC(CNCc1ccc(C(F)(F)F)cc1)Cn1c2c(c3ccccc31)CCCC2` (centres undefined), the inhibition entry with GT1-7 [1] is “Active”.

`c1ccc2c3c([nH]c2c1)CCCC3`: the inhibition result with GT1-7 [1] is “inactive”.

Turning to `OC(CNC1CCCC1)Cn1c2c(c3ccccc31)CCCC2` (centres undefined), the inhibition entry in the data set with GT1-7 [1] is “Active”.

On to `OC(CNCc1cccc2ccccc12)Cn1c2c(c3ccccc31)CCCC2` (centres undefined), for which the inhibition entry with GT1-7 [1] is “Active”.

Regarding `OC(CNCc1cc(F)ccc1F)Cn1c2c(c3ccccc31)CCCC2` (centres undefined), the inhibition entry in the data set with GT1-7 [1] is “Active”.

On to `O[C@H](CNCc1ccccc1F)Cn1c2c(c3ccccc31)CCCC2`, for which, in data set [4], the pIC50 is 5.65.

As for `CC(C)(NCC(O)Cn1c2c(c3ccccc31)CCCC2)c1ccccc1` (centres undefined), the Activity entry in data set [2] was “Toxic”. Besides, the inhibition with GT1-7 [3] was 34%.

Turning to `OC(CNCc1c(Cl)cccc1Cl)Cn1c2c(c3ccccc31)CCCC2` (centres undefined), the inhibition entry in the data set on GT1-7 [1] was “Active”.
